# Test results from ChEMBL document CHEMBL3244396, “Synthesis and antileukemic activity of 5-substituted 2,3-dihydro-6,7-bis(hydroxymethyl)-1H-pyrrolizine diesters” (J Med Chem, 1977).
# Legend:
# [1] = system: Mus musculus; test: Toxicity in female CDF1 mouse allografted with mouse P388 cells assessed as animal survival at 200 mg/kg, ip administered daily for 9 days as saline with Tween-80 solution starting 24 hrs after tumor inoculation; format: organism-based; design: dose 200 mg/kg, route intraperitoneal; conditions: in vivo
# Outline: (§1)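 P-388 leukemia ascitic fluid implanted ip. Compound dosed ip in saline with Tween-80 vehicle, once daily for nine doses from 24 h after tumor inoculation. Acute toxicity scored as toxicity-day survivors per group. Survival was followed up to 30 days, with 30-day survival counted as "cure". Follows NCI screening protocols.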
# [2] = system: P388; test: Antitumor activity against mouse P388 cells allografted in female CDF1 mouse assessed as disease cures by measuring 30-days host survival at 100 mg/kg, ip administered daily for 9 days as saline with Tween-80 solution starting 24 hrs after tumor inoculation relative to control; format: functional; conditions: route intraperitoneal
# Outline: (§2)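 P388 ascitic cell inoculum given ip to CDF1 mice of the sex in each line. Nine daily ip doses in saline with Tween-80 as vehicle, starting 24 h after inoculation. Median survival time expressed as %T/C (>125 significant); "cure" defined as 30-day survival.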
# [3] = system: L1210; test: Antileukemic activity against mouse L1210 cells allografted in female BDF1 mouse assessed as host mean survival time at 50 mg/kg, ip administered daily for 9 days as Klucel suspension starting 24 hrs after tumor inoculation relative to control; format: functional; conditions: route intraperitoneal
# Outline: (§3)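 L1210 leukemia given as an ascitic fluid cell inoculum, ip, to mice of the strain and sex in each line. Test material was given ip for nine daily doses starting 24 h after inoculation, in a Klucel (hydroxypropylcellulose) suspension. Read-out is mean survival time as %T/C versus controls, with >125 taken as significant.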
# [4] = system: P388; test: Antitumor activity against mouse P388 cells allografted in female CDF1 mouse assessed as disease cures by measuring 30-days host survival at 200 mg/kg, ip administered daily for 9 days as saline with Tween-80 solution starting 24 hrs after tumor inoculation relative to control; format: functional; conditions: route intraperitoneal; outline: as §2
# [5] = system: Mus musculus; test: Toxicity in female CDF1 mouse allografted with mouse P388 cells assessed as animal survival at 400 mg/kg, ip administered daily for 9 days as saline with Tween-80 solution starting 24 hrs after tumor inoculation; format: organism-based; design: dose 400 mg/kg, route intraperitoneal; conditions: in vivo; outline: as §1
# [6] = system: L1210; test: Antileukemic activity against mouse L1210 cells allografted in female BDF1 mouse assessed as change in body weight at 50 mg/kg, ip administered daily for 9 days as Klucel suspension starting 24 hrs after tumor inoculation; format: functional; conditions: route intraperitoneal
# Outline: (§4)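 Ascitic fluid carrying L1210 cells was inoculated ip. Compound was given ip as a Klucel (hydroxypropylcellulose) suspension in nine daily doses, starting 24 h after inoculation. Body-weight difference (treated minus control) was recorded on day 5. Survival was scored as %T/C of mean survival time.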
# [7] = system: Mus musculus; test: Toxicity in female BDF1 mouse allografted with mouse L1210 cells assessed as animal survival at 100 mg/kg, ip administered daily for 9 days as Klucel suspension starting 24 hrs after tumor inoculation measured on fifth day; format: organism-based; design: dose 100 mg/kg, route intraperitoneal; conditions: in vivo
# Outline: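 Female BDF1 mice bearing ip ascitic L1210 inoculum got nine daily ip doses in a Klucel suspension, starting 24 h after tumor inoculation. Toxicity was scored as toxicity-day survivors out of the group, recorded on the fifth day. Animal weight difference (T − C) was also tabulated.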
# [8] = system: P388; test: Antitumor activity against mouse P388 cells allografted in female CDF1 mouse assessed as change in body weight at 100 mg/kg, ip administered daily for 9 days as saline with Tween-80 solution starting 24 hrs after tumor inoculation; format: functional; conditions: route intraperitoneal
# Outline: (§5)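 Ascitic fluid carrying P388 cells was inoculated ip. Compound was given ip in nine daily doses, starting 24 h after inoculation, in Klucel (hydroxypropylcellulose) suspension or in saline with Tween-80. Body-weight difference (treated minus control) was recorded on day 5. Survival was scored as %T/C of median survival time, and 30-day survival counted as cure.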
# [9] = system: L1210; test: Antileukemic activity against mouse L1210 cells allografted in female BDF1 mouse assessed as change in body weight at 100 mg/kg, ip administered daily for 9 days as Klucel suspension starting 24 hrs after tumor inoculation; format: functional; conditions: route intraperitoneal; outline: as §4
# [10] = system: P388; test: Antitumor activity against mouse P388 cells allografted in female CDF1 mouse assessed as change in body weight at 200 mg/kg, ip administered daily for 9 days as saline with Tween-80 solution starting 24 hrs after tumor inoculation; format: functional; conditions: route intraperitoneal; outline: as §5
# [11] = system: L1210; test: Antileukemic activity against mouse L1210 cells allografted in female BDF1 mouse assessed as host mean survival time at 100 mg/kg, ip administered daily for 9 days as Klucel suspension starting 24 hrs after tumor inoculation relative to control; format: functional; conditions: route intraperitoneal; outline: as §3
# [12] = system: Mus musculus; test: Toxicity in female CDF1 mouse allografted with mouse P388 cells assessed as animal survival at 100 mg/kg, ip administered daily for 9 days as saline with Tween-80 solution starting 24 hrs after tumor inoculation; format: organism-based; design: dose 100 mg/kg, route intraperitoneal; conditions: in vivo; outline: as §1
# [13] = system: Mus musculus; test: Toxicity in female BDF1 mouse allografted with mouse L1210 cells assessed as animal survival at 200 mg/kg, ip administered daily for 9 days as Klucel suspension starting 24 hrs after tumor inoculation measured on fifth day; format: organism-based; design: dose 200 mg/kg, route intraperitoneal; conditions: in vivo
# Outline: (§6)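 L1210 leukemia passaged as ascitic fluid and inoculated ip. Test agent given ip as a Klucel (hydroxypropylcellulose) suspension, nine daily doses starting 24 h after tumor inoculation. Acute toxicity read as toxicity-day survivors per group (out of 6), recorded on day 5. Animal weight difference T − C was also recorded. Follows NCI screening protocols.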
# [14] = system: P388; test: Antitumor activity against mouse P388 cells allografted in female CDF1 mouse assessed as change in body weight at 400 mg/kg, ip administered daily for 9 days as saline with Tween-80 solution starting 24 hrs after tumor inoculation; format: functional; conditions: route intraperitoneal; outline: as §5
# [15] = system: L1210; test: Antileukemic activity against mouse L1210 cells allografted in female BDF1 mouse assessed as host mean survival time at 200 mg/kg, ip administered daily for 9 days as Klucel suspension starting 24 hrs after tumor inoculation relative to control; format: functional; conditions: route intraperitoneal; outline: as §3
# [16] = system: P388; test: Antitumor activity against mouse P388 cells allografted in female CDF1 mouse assessed as disease cures by measuring 30-days host survival at 400 mg/kg, ip administered daily for 9 days as saline with Tween-80 solution starting 24 hrs after tumor inoculation relative to control; format: functional; conditions: route intraperitoneal; outline: as §2
# [17] = system: L1210; test: Antileukemic activity against mouse L1210 cells allografted in female BDF1 mouse assessed as change in body weight at 200 mg/kg, ip administered daily for 9 days as Klucel suspension starting 24 hrs after tumor inoculation; format: functional; conditions: route intraperitoneal; outline: as §4
# [18] = system: Mus musculus; test: Toxicity in female BDF1 mouse allografted with mouse L1210 cells assessed as animal survival at 50 mg/kg, ip administered daily for 9 days as Klucel suspension starting 24 hrs after tumor inoculation measured on fifth day; format: organism-based; design: dose 50 mg/kg, route intraperitoneal; conditions: in vivo; outline: as §6
# [19] = system: Mus musculus; test: Toxicity in female BDF1 mouse allografted with mouse P388 cells assessed as animal survival at 25 mg/kg, ip administered daily for 9 days as Klucel suspension starting 24 hrs after tumor inoculation; format: organism-based; design: dose 25 mg/kg, route intraperitoneal; conditions: in vivo
# Outline: (§7)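 P-388 leukemia ascitic fluid inoculated ip. Compound given ip as a suspension in Klucel (hydroxypropylcellulose), once daily for nine doses beginning 24 h post-inoculation. Acute toxicity assessed as toxicity-day survivors per group. Survival was followed up to 30 days, with 30-day survival counted as "cure". Follows NCI screening protocols.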
# [20] = system: Mus musculus; test: Toxicity in female CDF1 mouse allografted with mouse P388 cells assessed as animal survival at 200 mg/kg, ip administered daily for 9 days as Klucel suspension starting 24 hrs after tumor inoculation; format: organism-based; design: dose 200 mg/kg, route intraperitoneal; conditions: in vivo; outline: as §7
# [21] = system: P388; test: Antitumor activity against mouse P388 cells allografted in female CDF1 mouse assessed as disease cures by measuring 30-days host survival at 200 mg/kg, ip administered daily for 9 days as Klucel suspension starting 24 hrs after tumor inoculation relative to control; format: functional; conditions: route intraperitoneal
# Outline: (§8)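 P388 leukemia given as an ascitic fluid cell inoculum, ip, to mice of the strain and sex in each line. Nine daily ip doses were given in a Klucel (hydroxypropylcellulose) suspension, starting 24 h after inoculation. Read-out is median survival time as %T/C, with >125 taken as significant; a "cure" means 30-day survival.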
# [22] = Cytotoxicity against human 9KB cells treated as ethanol solution; format: functional; conditions: read-out: ED50 (the source's name)
# Outline: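 Compound applied as an ethanol solution; activity read out as ED50 under the general screening protocol.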
# [23] = system: P388; test: Antitumor activity against mouse P388 cells allografted in female CDF1 mouse assessed as change in body weight at 200 mg/kg, ip administered daily for 9 days as Klucel suspension starting 24 hrs after tumor inoculation; format: functional; conditions: route intraperitoneal; outline: as §5
# [24] = system: P388; test: Antitumor activity against mouse P388 cells allografted in female CDF1 mouse assessed as change in body weight at 50 mg/kg, ip administered daily for 9 days as Klucel suspension starting 24 hrs after tumor inoculation; format: functional; conditions: route intraperitoneal; outline: as §5
# [25] = system: P388; test: Antitumor activity against mouse P388 cells allografted in female BDF1 mouse assessed as change in body weight at 12.5 mg/kg, ip administered daily for 9 days as Klucel suspension starting 24 hrs after tumor inoculation; format: functional; conditions: route intraperitoneal; outline: as §5
# [26] = system: P388; test: Antitumor activity against mouse P388 cells allografted in female BDF1 mouse assessed as disease cures by measuring 30-days host survival at 12.5 mg/kg, ip administered daily for 9 days as Klucel suspension starting 24 hrs after tumor inoculation relative to control; format: functional; conditions: route intraperitoneal; outline: as §8
# [27] = system: Mus musculus; test: Toxicity in female CDF1 mouse allografted with mouse P388 cells assessed as animal survival at 50 mg/kg, ip administered daily for 9 days as Klucel suspension starting 24 hrs after tumor inoculation; format: organism-based; design: dose 50 mg/kg, route intraperitoneal; conditions: in vivo; outline: as §7
# [28] = system: P388; test: Antitumor activity against mouse P388 cells allografted in female BDF1 mouse assessed as change in body weight at 25 mg/kg, ip administered daily for 9 days as Klucel suspension starting 24 hrs after tumor inoculation; format: functional; conditions: route intraperitoneal; outline: as §5
# [29] = system: P388; test: Antitumor activity against mouse P388 cells allografted in female CDF1 mouse assessed as disease cures by measuring 30-days host survival at 50 mg/kg, ip administered daily for 9 days as Klucel suspension starting 24 hrs after tumor inoculation relative to control; format: functional; conditions: route intraperitoneal; outline: as §8
# [30] = system: P388; test: Antitumor activity against mouse P388 cells allografted in female CDF1 mouse assessed as disease cures by measuring 30-days host survival at 100 mg/kg, ip administered daily for 9 days as Klucel suspension starting 24 hrs after tumor inoculation relative to control; format: functional; conditions: route intraperitoneal; outline: as §8
# [31] = system: P388; test: Antitumor activity against mouse P388 cells allografted in female CDF1 mouse assessed as change in body weight at 100 mg/kg, ip administered daily for 9 days as Klucel suspension starting 24 hrs after tumor inoculation; format: functional; conditions: route intraperitoneal; outline: as §5
# [32] = system: P388; test: Antitumor activity against mouse P388 cells allografted in female BDF1 mouse assessed as disease cures by measuring 30-days host survival at 25 mg/kg, ip administered daily for 9 days as Klucel suspension starting 24 hrs after tumor inoculation relative to control; format: functional; conditions: route intraperitoneal; outline: as §8
# [33] = system: Mus musculus; test: Toxicity in female BDF1 mouse allografted with mouse P388 cells assessed as animal survival at 12.5 mg/kg, ip administered daily for 9 days as Klucel suspension starting 24 hrs after tumor inoculation; format: organism-based; design: dose 12.5 mg/kg, route intraperitoneal; conditions: in vivo; outline: as §7
# [34] = system: Mus musculus; test: Toxicity in female CDF1 mouse allografted with mouse P388 cells assessed as animal survival at 100 mg/kg, ip administered daily for 9 days as Klucel suspension starting 24 hrs after tumor inoculation; format: organism-based; design: dose 100 mg/kg, route intraperitoneal; conditions: in vivo; outline: as §7
smiles,measurement,setting,value
COC(=O)c1c(C(=O)OC)c(-c2ccc(Cl)c(Cl)c2)n2c1CCC2,Activity,[1],Non-toxic
same,T/C,[2],87%
same,T/C,[3],91%
same,T/C,[4],89%
same,Activity,[5],Non-toxic
same,Activity,[6],2.8 g
same,Activity,[7],Non-toxic
same,Activity,[8],0.2 g
same,Activity,[9],3.4 g
same,Activity,[10],0.2 g
same,T/C,[11],88%
same,Activity,[12],Non-toxic
same,Activity,[13],Non-toxic
same,Activity,[14],-0.2 g
same,T/C,[15],98%
same,T/C,[16],88%
same,Activity,[17],1.1 g
same,Activity,[18],Non-toxic
CC(=O)OCc1c(COC(C)=O)c(-c2ccc(Cl)c(Cl)c2)n2c1CCC2,Activity,[19],Non-toxic
same,Activity,[20],Non-toxic
same,T/C,[21],127%
same,EC50,[22],> 100 µg/mL
same,Activity,[23],-3 g
same,Activity,[24],-0.7 g
same,Activity,[25],1.2 g
same,T/C,[26],114%
same,Activity,[27],Non-toxic
same,T/C,[3],100%
same,Activity,[28],1.2 g
same,Activity,[6],-1.1 g
same,T/C,[29],141%
same,Activity,[7],Non-toxic
same,T/C,[30],122%
same,Activity,[9],-2.2 g
same,T/C,[11],104%
same,Activity,[31],-1 g
same,Activity,[13],Non-toxic
same,T/C,[32],125%
same,Activity,[33],Non-toxic
same,T/C,[15],100%
same,Activity,[17],-3.3 g
same,Activity,[18],Non-toxic
same,Activity,[34],Non-toxic
